# From ChEMBL document CHEMBL2062469, “1-(2-Mercaptobenzenesulfonyl)-3-hydroxyguanidines--novel potent antiproliferatives, synthesis and in vitro biological activity” (2012)
# Legend:
# Assay type in all cases: functional
# SF-539 = test: Cytostatic activity against human SF539 cells
# How it was run: (§1)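 NCI-60 human tumor cell line screen run by the US National Cancer Institute under the NIH Developmental Therapeutics Program protocol. A single-dose prescreen at 10 µM came first. Selected compounds then went into the 5-dose assay. Cytostatic activity is reported as GI50 (µM).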
# MDA-MB-468 = test: Cytostatic activity against human MDA-MB-468 cells; how it was run: as §1
# OVCAR-5 = test: Cytostatic activity against human OVCAR5 cells; how it was run: as §1
# SK-MEL-28 = test: Cytostatic activity against human SK-MEL-28 cells; how it was run: as §1
# UACC-257 = test: Cytostatic activity against human UACC257 cells
# How it was run: (§2)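 Human tumour cell lines from the NCI-60 panel, tested at the US National Cancer Institute under the NIH Developmental Therapeutics Program protocol. A single-dose prescreen at 10 µM came first. Selected compounds then went to a 5-dose assay, which gave GI50 and TGI values in µM.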
# SK-MEL-2 = test: Cytostatic activity against human SK-MEL-2 cells; how it was run: as §1
# NCI-H522 = test: Cytostatic activity against human NCI-H522 cells; how it was run: as §1
# A498 = test: Cytostatic activity against human A498 cells; how it was run: as §1
# LOX IMVI = test: Cytostatic activity against human LOXIMVI cells; how it was run: as §1
# SR = test: Cytostatic activity against human SR cells; how it was run: as §2
# MDA-MB-231 = test: Cytostatic activity against human MDA-MB-231/ATCC cells; how it was run: as §1
# RXF 393 = test: Cytostatic activity against human RXF393 cells; how it was run: as §1
# OVCAR-3 = test: Cytostatic activity against human OVCAR3 cells; how it was run: as §1
# KM12 = test: Cytostatic activity against human KM12 cells; how it was run: as §1
# SW-620 = test: Cytostatic activity against human SW620 cells; how it was run: as §2
# SF-268 = test: Cytostatic activity against human SF268 cells; how it was run: as §1
# SK-OV-3 = test: Cytostatic activity against human SKOV3 cells; how it was run: as §1
# SF-295 = test: Cytostatic activity against human SF295 cells; how it was run: as §1
# HT-29 = test: Cytostatic activity against human HT-29 cells; how it was run: as §1
# MOLT-4 = test: Cytostatic activity against human MOLT4 cells; how it was run: as §1
# HCC 2998 = test: Cytostatic activity against human HCC2998 cells; how it was run: as §1
# ACHN = test: Cytostatic activity against human ACHN cells; how it was run: as §1
# NCI-H226 = test: Cytostatic activity against human NCI-H226 cells; how it was run: as §1
# UACC-62 = test: Cytostatic activity against human UACC62 cells; how it was run: as §2
# SNB-19 = test: Cytostatic activity against human SNB19 cells; how it was run: as §1
# K562 = test: Cytostatic activity against human K562 cells; how it was run: as §1
# BT-549 = test: Cytostatic activity against human BT549 cells; how it was run: as §1
# HCT-116 = test: Cytostatic activity against human HCT116 cells; how it was run: as §1
# 786-0 = test: Cytostatic activity against human 786-0 cells; how it was run: as §1
# UO-31 = test: Cytostatic activity against human UO31 cells; how it was run: as §2
# CCRF-CEM = test: Cytostatic activity against human CCRF-CEM cells; how it was run: as §1
# COLO 205 = test: Cytostatic activity against human COLO205 cells; how it was run: as §1
# OVCAR-8 = test: Cytostatic activity against human OVCAR8 cells; how it was run: as §1
# MDA-MB-435 = test: Cytostatic activity against human MDA-MB-435 cells; how it was run: as §1
# SNB-75 = test: Cytostatic activity against human SNB75 cells; how it was run: as §2
# PC-3 = test: Cytostatic activity against human PC3 cells; how it was run: as §1
# HOP-92 = test: Cytostatic activity against human HOP92 cells; how it was run: as §1
# NCI-H322M = test: Cytostatic activity against human NCI-H322M cells; how it was run: as §1
# EKVX = test: Cytostatic activity against human EKVX cells; how it was run: as §1
# MCF7 = test: Cytostatic activity against human MCF7 cells; how it was run: as §1
# HCT-15 = test: Cytostatic activity against human HCT15 cells; how it was run: as §1
# CAKI-1 = test: Cytostatic activity against human Caki1 cells; how it was run: as §1
# IGROV-1 = test: Cytostatic activity against human IGROV1 cells; how it was run: as §1
# HOP-62 = test: Cytostatic activity against human HOP62 cells; how it was run: as §1
# [1] = Cytostatic activity against human […] cells; how it was run: as §1
# NCI-H23 = test: Cytostatic activity against human NCI-H23 cells; how it was run: as §1
# Malme-3M = test: Cytostatic activity against human MALME-3M cells; how it was run: as §1
# Hs-578T = test: Cytostatic activity against human Hs 578T cells; how it was run: as §1
# U-251 = test: Cytostatic activity against human U251 cells; how it was run: as §2
# M14 = test: Cytostatic activity against human M14 cells; how it was run: as §1
# T47D = test: Cytostatic activity against human T47D cells; how it was run: as §2
# NCI-H460 = test: Cytostatic activity against human NCI-H460 cells; how it was run: as §1
# SK-MEL-5 = test: Cytostatic activity against human SK-MEL-5 cells; how it was run: as §1
# SN12C = test: Cytostatic activity against human SN12C cells; how it was run: as §1
# OVCAR-4 = test: Cytostatic activity against human OVCAR4 cells; how it was run: as §1
# DU-145 = test: Cytostatic activity against human DU145 cells; how it was run: as §1
# NCI/ADR-RES = test: Cytostatic activity against human NCI-ADR-RES cells; how it was run: as §1
structure (smiles),measurement,setting,value
N=C(NO)NS(=O)(=O)c1cc(-c2nc(-c3ccccc3)no2)c(Cl)cc1SCc1ccccc1,GI50,SF-539,2.72 µM
same,TGI,SF-539,6.44 µM
same,GI50,MDA-MB-468,1.56 µM
same,TGI,MDA-MB-468,3.04 µM
same,GI50,OVCAR-5,2.07 µM
same,TGI,OVCAR-5,5.31 µM
same,GI50,SK-MEL-28,1.71 µM
same,TGI,SK-MEL-28,3.46 µM
same,GI50,UACC-257,1.68 µM
same,TGI,UACC-257,3.53 µM
same,GI50,SK-MEL-2,1.96 µM
same,TGI,SK-MEL-2,4.03 µM
same,GI50,NCI-H522,1.32 µM
same,TGI,NCI-H522,2.97 µM
same,GI50,A498,2.57 µM
same,TGI,A498,7.85 µM
same,GI50,LOX IMVI,1.63 µM
same,TGI,LOX IMVI,4.09 µM
same,GI50,SR,1.43 µM
same,TGI,SR,5.88 µM
same,GI50,MDA-MB-231,2.03 µM
same,TGI,MDA-MB-231,5.24 µM
same,GI50,RXF 393,1.52 µM
same,TGI,RXF 393,2.97 µM
same,GI50,OVCAR-3,1.69 µM
same,TGI,OVCAR-3,3.12 µM
same,GI50,KM12,1.77 µM
same,TGI,KM12,3.55 µM
same,GI50,SW-620,1.68 µM
same,TGI,SW-620,3.21 µM
same,GI50,SF-268,1.74 µM
same,TGI,SF-268,3.95 µM
same,GI50,SK-OV-3,2.2 µM
same,TGI,SK-OV-3,4.55 µM
same,GI50,SF-295,2.05 µM
same,TGI,SF-295,5.79 µM
same,GI50,HT-29,1.9 µM
same,TGI,HT-29,3.49 µM
same,GI50,MOLT-4,1.45 µM
same,TGI,MOLT-4,3.74 µM
same,GI50,HCC 2998,2.01 µM
same,TGI,HCC 2998,4.03 µM
same,GI50,ACHN,2.02 µM
same,TGI,ACHN,3.9 µM
same,GI50,NCI-H226,2.23 µM
same,TGI,NCI-H226,4.8 µM
same,GI50,UACC-62,1.84 µM
same,TGI,UACC-62,3.83 µM
same,GI50,SNB-19,3.56 µM
same,TGI,SNB-19,18.7 µM
same,GI50,K562,1.87 µM
same,TGI,K562,4.74 µM
same,GI50,BT-549,2.45 µM
same,TGI,BT-549,5.23 µM
same,GI50,HCT-116,1.67 µM
same,TGI,HCT-116,3.32 µM
same,GI50,786-0,2.75 µM
same,TGI,786-0,7.06 µM
same,GI50,UO-31,1.4 µM
same,TGI,UO-31,7.64 µM
same,GI50,CCRF-CEM,1.91 µM
same,TGI,CCRF-CEM,5.3 µM
same,GI50,COLO 205,1.86 µM
same,TGI,COLO 205,3.39 µM
same,GI50,OVCAR-8,1.72 µM
same,TGI,OVCAR-8,3.82 µM
same,GI50,MDA-MB-435,1.51 µM
same,TGI,MDA-MB-435,3.08 µM
same,GI50,SNB-75,1.22 µM
same,TGI,SNB-75,3.94 µM
same,GI50,PC-3,1.79 µM
same,TGI,PC-3,3.88 µM
same,GI50,HOP-92,1.99 µM
same,TGI,HOP-92,9.01 µM
same,GI50,NCI-H322M,3.48 µM
same,TGI,NCI-H322M,16.2 µM
same,GI50,EKVX,1.36 µM
same,TGI,EKVX,2.71 µM
same,GI50,MCF7,1.45 µM
same,TGI,MCF7,2.97 µM
same,GI50,HCT-15,1.79 µM
same,TGI,HCT-15,3.83 µM
same,GI50,CAKI-1,1.67 µM
same,TGI,CAKI-1,3.65 µM
same,GI50,IGROV-1,2.38 µM
same,TGI,IGROV-1,7.53 µM
same,GI50,HOP-62,2.23 µM
same,TGI,HOP-62,5.12 µM
same,GI50,[1],2.34 µM
same,TGI,[1],9.03 µM
same,GI50,NCI-H23,1.86 µM
same,TGI,NCI-H23,4.36 µM
same,GI50,Malme-3M,1.8 µM
same,TGI,Malme-3M,7.42 µM
same,GI50,Hs-578T,2.55 µM
same,TGI,Hs-578T,6.36 µM
same,GI50,U-251,1.36 µM
same,TGI,U-251,2.84 µM
same,GI50,M14,2.15 µM
same,TGI,M14,4.39 µM
same,GI50,T47D,1.7 µM
same,TGI,T47D,3.48 µM
same,GI50,NCI-H460,1.94 µM
same,TGI,NCI-H460,3.95 µM
same,GI50,SK-MEL-5,1.48 µM
same,TGI,SK-MEL-5,2.86 µM
same,GI50,SN12C,1.53 µM
same,TGI,SN12C,3.27 µM
same,GI50,OVCAR-4,1.6 µM
same,TGI,OVCAR-4,4.06 µM
same,GI50,DU-145,1.71 µM
same,TGI,DU-145,3.17 µM
same,GI50,NCI/ADR-RES,2.06 µM
same,TGI,NCI/ADR-RES,5.05 µM
